Measured values from ChEMBL document CHEMBL1629545, “A morpholino oligomer targeting highly conserved internal ribosome entry site sequence is able to inhibit multiple species of picornavirus” (Antimicrob Agents Chemother, 2008).

Legend:
Poliovirus 1 = assay: Antiviral activity against Human poliovirus type 1 infected in Human HeLa cells assessed as log reduction in viral titer at 5 uM measured after 24 hrs post infection by plaque assay; format: functional, organism-based
Procedure, shortened: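 Nearly confluent HeLa cells were infected 1 h with a clinical PV1 isolate (passaged once in Vero and once in HeLa) at MOI 0.05. Inoculum was replaced by medium with 10% calf serum containing PPMO (2.5 or 5 μM) or water, at 37°C. Supernatant titre at 24 h p.i. was measured by plaque assay with 36 h plaque development.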

HeLa = assay: Cytotoxicity against human HeLa cells at 1 to 10 uM after 24 hrs by MTS assay; format: cell-based
Procedure, shortened: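 HeLa cells at ~80% confluence, uninfected, exposed to 1–100 μM PPMO or water (mock) in serum-free DMEM-F-12 (1:1) for 24 h. MTS reagent was added for 4 h and absorbance read at 492 nm. Viability was expressed as percent of water-treated cells (set to 100%), averaged over 12 wells.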

SK-N-MC = assay: Cytotoxicity against human SK-N-MC cell at 10 uM after 24 hrs by MTS assay; format: cell-based
rhinovirus B14 = assay: Antiviral activity against Human rhinovirus type 14 infected in Human HeLa cell assessed as log reduction in viral titer at 5 uM measured after 48 hrs post infection by plaque assay; format: functional, organism-based
Procedure, shortened: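 HRV14 from an infectious clone was used to infect nearly confluent HeLa cells for 1 h at MOI 0.03. Cells were then kept in 10% calf serum medium with PPMO or water at 34°C. Supernatant titre at 48 h p.i. was measured by plaque assay at 34°C with 72 h plaque development. Two experiments were averaged.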

Vero = assay: Cytotoxicity against African green monkey Vero cells at 10 uM after 24 hrs by MTS assay; format: cell-based; conditions: chlorocebus sabaeus

In the case of `Cc1cn([C@H]2CN(P(=O)(OC[C@@H]3CN(P(=O)(OC[C@@H]4CNC[C@H](n5cnc6c(=O)[nH]c(N)nc65)O4)N(C)C)C[C@H](n4cnc5c(N)ncnc54)O3)N(C)C)C[C@@H](COP(=O)(N(C)C)N3C[C@@H](COP(=O)(N(C)C)N4C[C@@H](COP(=O)(N(C)C)N5C[C@@H](COP(=O)(N(C)C)N6C[C@@H](COP(=O)(N(C)C)N7C[C@@H](COP(=O)(N(C)C)N8C[C@@H](COP(=O)(N(C)C)N9C[C@@H](COP(=O)(N(C)C)N%10C[C@@H](COP(=O)(N(C)C)N%11C[C@@H](COP(=O)(N(C)C)N%12C[C@@H](COP(=O)(N(C)C)N%13C[C@@H](COP(=O)(N(C)C)N%14C[C@@H](COP(=O)(N(C)C)N%15C[C@@H](COP(=O)(N(C)C)N%16C[C@@H](COP(=O)(N(C)C)N%17C[C@@H](COP(=O)(N(C)C)N%18C[C@@H](COP(=O)(N(C)C)N%19C[C@@H](COP(=O)(N(C)C)N%20C[C@@H](COP(=O)(N(C)C)N%21C[C@@H](COP(=O)(N(C)C)N%22C[C@@H](COP(=O)(N(C)C)N%23C[C@@H](COP(=O)(N(C)C)N%24CCN(C(=O)[C@H](CS)NC(=O)[C@H](Cc%25ccccc%25)NC(=O)[C@H](Cc%25ccccc%25)NC(=O)[C@H](CCCNC(=N)N)NC(=O)[C@H](CCCNC(=N)N)NC(=O)[C@H](CCCNC(=N)N)NC(=O)[C@H](CCCNC(=N)N)NC(=O)[C@H](CCCNC(=N)N)NC(=O)[C@H](CCCNC(=N)N)NC(=O)[C@H](CCCNC(=N)N)NC(=O)[C@H](CCCNC(=N)N)NC(=O)[C@@H](N)CCCNC(=N)N)CC%24)O[C@@H](n%24cnc%25c(=O)[nH]c(N)nc%25%24)C%23)O[C@@H](n%23cnc%24c(N)ncnc%24%23)C%22)O[C@@H](n%22cnc%23c(=O)[nH]c(N)nc%23%22)C%21)O[C@@H](n%21cnc%22c(N)ncnc%22%21)C%20)O[C@@H](n%20cnc%21c(N)ncnc%21%20)C%19)O[C@@H](n%19cnc%20c(N)ncnc%20%19)C%18)O[C@@H](n%18ccc(N)nc%18=O)C%17)O[C@@H](n%17cnc%18c(N)ncnc%18%17)C%16)O[C@@H](n%16ccc(N)nc%16=O)C%15)O[C@@H](n%15cnc%16c(=O)[nH]c(N)nc%16%15)C%14)O[C@@H](n%14cnc%15c(=O)[nH]c(N)nc%15%14)C%13)O[C@@H](n%13cnc%14c(N)ncnc%14%13)C%12)O[C@@H](n%12ccc(N)nc%12=O)C%11)O[C@@H](n%11cnc%12c(N)ncnc%12%11)C%10)O[C@@H](n%10ccc(N)nc%10=O)C9)O[C@@H](n9ccc(N)nc9=O)C8)O[C@@H](n8ccc(N)nc8=O)C7)O[C@@H](n7cnc8c(N)ncnc87)C6)O[C@@H](n6cnc7c(N)ncnc76)C5)O[C@@H](n5cnc6c(N)ncnc65)C4)O[C@@H](n4cnc5c(=O)[nH]c(N)nc54)C3)O2)c(=O)[nH]c1=O` (stereo not given in full), the FC (Poliovirus 1) was 2, the Activity (HeLa) was “Non-toxic” and the Activity (SK-N-MC) was “Non-toxic”. For the same compound, the FC (rhinovirus B14) was 2 and the Activity (Vero) was “Non-toxic”.
